In ChEMBL document CHEMBL1157001, “Synthesis and antibacterial evaluation of isoxazolinyl oxazolidinones: Search for potent antibacterial” (2009):
Converted amounts (≈) assume the structure as drawn. The source made the active and inactive calls. The rule behind the calls is not given here.

How the values were obtained:
Bacillus cereus = assay: Antibacterial activity against Bacillus cereus MTCC 430 after 24 hrs; assay type: functional; settings: MTCC 430, 24 h
Method in brief: (§1)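 Broth microdilution MIC per NCCLS protocol in Mueller Hinton broth. Strains grown on nutrient agar at 37 °C for 24 h, then suspended in normal saline with 0.05% Tween 20. Inoculum was a McFarland-matched suspension diluted into medium. Compounds were dissolved in DMSO at 1 mg/mL stock and serially twofold diluted, top concentration 50 µg/mL. Plates incubated 35 °C, moist dark chamber, 24 h. MIC read spectrophotometrically.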

Staphylococcus aureus [1] = assay: Antibacterial activity against methicillin-resistant Staphylococcus aureus ATCC 70069 after 24 hrs; assay type: functional; settings: ATCC 70069, 24 h
Staphylococcus aureus [2] = assay: Antibacterial activity against floxacin and methicillin-resistant Staphylococcus aureus ATCC 25923 after 24 hrs; assay type: functional; settings: ATCC 25923, 24 h
Streptococcus pyogenes = assay: Antibacterial activity against Streptococcus pyogenes after 24 hrs; assay type: functional; method in brief: as §1
Staphylococcus aureus [3] = assay: Antibacterial activity against […] Staphylococcus aureus ATCC 29213 after 24 hrs; assay type: functional; settings: ATCC 29213, 24 h
Klebsiella pneumoniae = assay: Antibacterial activity against Klebsiella pneumoniae ATCC 27736 after 24 hrs; assay type: functional; settings: ATCC 27736, 24 h; method in brief: as §1
Pseudomonas aeruginosa = assay: Antibacterial activity against Pseudomonas aeruginosa ATCC BAA427 after 24 hrs; assay type: functional, organism-based; method in brief: as §1
Enterococcus faecalis = assay: Antibacterial activity against Enterococcus faecalis MTCC 439 after 24 hrs; assay type: functional; settings: MTCC 439, 24 h; method in brief: as §1
Escherichia coli = assay: Antibacterial activity against Escherichia coli ATCC 9637 after 24 hrs; assay type: functional, organism-based; method in brief: as §1

Row | SMILES | MIC (Bacillus cereus) [µM] | MIC (Staphylococcus aureus [1]) [µM] | MIC (Staphylococcus aureus [2]) [µM] | MIC (Streptococcus pyogenes) [µM] | MIC (Staphylococcus aureus [3]) [µM] | MIC (Klebsiella pneumoniae) [µM] | Activity (Pseudomonas aeruginosa) | MIC (Enterococcus faecalis) [µM] | Activity (Escherichia coli)
1 | CC(=O)NC[C@H]1CN(c2ccc(N3CCN(C(=O)C4CC(c5ccc(Cl)c(Cl)c5)=NO4)CC3)c(F)c2)C(=O)O1 (mixture of isomers) | 0.156 | 0.329 | 0.329 | 0.329 | 2.7 | 0.329 | inactive | 0.329 | inactive
2 | CC(=O)NC[C@H]1CN(c2ccc(N3CCN(C(=O)C4CC(c5cccc(C(F)(F)F)c5)=NO4)CC3)c(F)c2)C(=O)O1 (mixture of isomers) | 1.35 | 1.35 | 1.35 | 1.35 | 2.7 | 2.7 | inactive | 1.35 | inactive
3 | CC(=O)NC[C@H]1CN(c2ccc(N3CCN(C(=O)C4CC(c5ccc(C(F)(F)F)cc5)=NO4)CC3)c(F)c2)C(=O)O1 (mixture of isomers) | 0.676 | 0.676 | 0.676 | 0.676 | 2.7 | 0.676 | inactive | 0.329 | inactive
4 | CC(=O)NC[C@H]1CN(c2ccc(N3CCN(C(=O)C4CC(c5ccccc5)=NO4)CC3)c(F)c2)C(=O)O1 (mixture of isomers) | 24.6 | 24.6 | 24.6 | 24.6 | 24.6 | 24.6 | inactive | 24.6 | inactive
5 | CC(=O)NC[C@H]1CN(c2ccc(N3CCN(C(=O)C4CC(c5cccs5)=NO4)CC3)c(F)c2)C(=O)O1 (mixture of isomers) | 6.06 | 24.3 | 6.06 | 12.1 | 24.3 | 6.06 | inactive | 24.3 | inactive
6 | CC(=O)NC[C@H]1CN(c2ccc(N3CCN(C(=O)C4CC(c5ccsc5)=NO4)CC3)c(F)c2)C(=O)O1 (mixture of isomers) | 12.1 | 6.06 | 12.1 | 12.1 | 24.3 | 6.06 | inactive | 12.1 | inactive
7 | CC(=O)NC[C@H]1CN(c2ccc(N3CCN(C(=O)C4CC(c5ccccn5)=NO4)CC3)c(F)c2)C(=O)O1 (mixture of isomers) | 0.765 | 1.53 | 0.765 | 0.372 | 1.53 | 0.765 | inactive | 0.372 | inactive
8 | CC(=O)NC[C@H]1CN(c2ccc(N3CCN(C(=O)C4CC(c5ccc(F)cc5)=NO4)CC3)c(F)c2)C(=O)O1 (mixture of isomers) | 0.74 | 0.74 | 0.74 | 0.74 | 0.74 | 1.48 | inactive | 0.74 | inactive
9 | CC(=O)NC[C@H]1CN(c2ccc(N3CCN(C(=O)C4CC(c5ccc(Cl)cc5)=NO4)CC3)c(F)c2)C(=O)O1 (mixture of isomers) | 0.35 | 0.35 | 0.166 | 0.349 | 2.87 | 0.166 | inactive | 0.35 | inactive
10 | COc1ccc(C2=NOC(C(=O)N3CCN(c4ccc(N5C[C@H](CNC(C)=O)OC5=O)cc4F)CC3)C2)cc1O (mixture of isomers) | 0.342 | 0.703 | 0.342 | 0.703 | 0.703 | 0.342 | inactive | 0.342 | inactive
11 | CC(=O)NC[C@H]1CN(c2ccc(N3CCN(C(=O)C4CC(c5ccc6c(c5)OCO6)=NO4)CC3)c(F)c2)C(=O)O1 (mixture of isomers) | 0.344 | 0.344 | 0.163 | 0.344 | 2.82 | 0.163 | inactive | 0.344 | inactive
12 | CC(=O)NC[C@H]1CN(c2ccc(N3CCN(C(=O)C4CC(c5ccc(C)cc5)=NO4)CC3)c(F)c2)C(=O)O1 (mixture of isomers) | 0.363 | 1.49 | 0.363 | 0.746 | 2.98 | 0.363 | inactive | 0.746 | inactive
13 | CC(=O)NC[C@H]1CN(c2ccc(N3CCN(C(=O)C4CC(c5cccc([N+](=O)[O-])c5)=NO4)CC3)c(F)c2)C(=O)O1 (mixture of isomers) | 0.162 | 0.704 | 0.343 | 0.704 | 0.704 | 0.704 | inactive | 0.0866 | inactive
14 | CC(=O)NC[C@H]1CN(c2ccc(N3CCN(C(=O)C4CC(c5ccco5)=NO4)CC3)c(F)c2)C(=O)O1 (mixture of isomers) | 1.56 | 1.56 | 0.781 | 0.781 | 6.25 | 1.56 | inactive | 0.781 | inactive
15 | CC(=O)NC[C@H]1CN(c2ccc(N3CCN(C(=O)C4CC(c5ccc(F)c(F)c5)=NO4)CC3)c(F)c2)C(=O)O1 (mixture of isomers) | 0.349 | 0.349 | 0.349 | 0.349 | 0.716 | 0.716 | inactive | 0.349 | inactive
16 | CC(=O)NC[C@H]1CN(c2ccc(N3CCOCC3)c(F)c2)C(=O)O1 [LINEZOLID] | 2.31 (≈ 0.781 µg/mL) | 4.63 (≈ 1.56 µg/mL) | 4.63 (≈ 1.56 µg/mL) | 4.63 (≈ 1.56 µg/mL) | 9.26 (≈ 3.12 µg/mL) | 4.63 (≈ 1.56 µg/mL) | – | 9.26 (≈ 3.12 µg/mL) | –
17 | CN[C@H](CC(C)C)C(=O)N[C@H]1C(=O)N[C@@H](CC(N)=O)C(=O)N[C@H]2C(=O)N[C@H]3C(=O)N[C@H](C(=O)N[C@H](C(=O)O)c4cc(O)cc(O)c4-c4cc3ccc4O)[C@H](O)c3ccc(c(Cl)c3)Oc3cc2cc(c3O[C@@H]2O[C@H](CO)[C@@H](O)[C@H](O)[C@H]2O[C@H]2C[C@](C)(N)[C@H](O)[C@H](C)O2)Oc2ccc(cc2Cl)[C@H]1O [VANCOMYCIN] | 0.128 (≈ 0.185 µg/mL) | 4.21 (≈ 6.1 µg/mL) | 0.262 (≈ 0.38 µg/mL) | 0.262 (≈ 0.38 µg/mL) | 1.05 (≈ 1.52 µg/mL) | 0.262 (≈ 0.38 µg/mL) | – | 0.525 (≈ 0.761 µg/mL) | –
